# Among all 370,000 compounds or so, about 1,200 (0.32%) were called active.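 How the source made its calls: active means inhibition above the mean of all tested compounds plus 3 SD, set per campaign (cut at about 25% in these data); inactive means the rest.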 The sample as a whole holds a higher share of actives than the screen did.
# Molecular target: Tyrosyl-DNA phosphodiesterase 2 (Homo sapiens) (UniProt O95551)
# Assay: blockers of TDP2 phosphodiesterase activity – biochemical, epi absorbance, recombinant enzyme, primary screen (AID 720702);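 further: 0% = DMSO with enzyme and 100% = buffer with substrate but no TDP2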
# Conditions: recombinant TDP2, T5PNP hydrolysis, p-nitrophenol absorbance 415 nm; at 12.8 µM; stronger effect = higher value
# Summary of the method: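 System – recombinant human TDP2 · Amount – 120 nM TDP2 per well · Buffer or medium – Mg2+-containing Tris-HCl buffer, pH 7.5 · Reagent – T5PNP substrate, 5 mM · Dosing – 12.8 µM single point, 1% DMSO · Incubation – 2 h at 37 °C · Measured by – epi absorbance · Read-out basis – percent inhibition · Benchmarks – high control without enzyme, low control DMSO plus TDP2 · Repeats – singlicate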
# Chain of Tyrosyl-DNA phosphodiesterase 2 (Homo sapiens) (O95551 whole entry, looked up): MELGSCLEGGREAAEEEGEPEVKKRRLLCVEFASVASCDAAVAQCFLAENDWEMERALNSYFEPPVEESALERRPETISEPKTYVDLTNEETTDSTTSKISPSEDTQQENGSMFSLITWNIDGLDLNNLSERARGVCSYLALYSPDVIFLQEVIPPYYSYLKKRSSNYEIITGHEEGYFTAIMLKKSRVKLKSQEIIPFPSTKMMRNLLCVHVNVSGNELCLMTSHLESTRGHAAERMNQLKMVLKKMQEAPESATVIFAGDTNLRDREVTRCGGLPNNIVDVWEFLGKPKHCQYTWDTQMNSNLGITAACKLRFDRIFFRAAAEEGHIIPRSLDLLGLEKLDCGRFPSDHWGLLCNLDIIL
row,Compound,inhibition
1,CCOC(=O)c1c(N)n(Cc2ccccc2)c2nc3ccccc3nc12,82.6% (active)
2,Cc1ccccc1CCC[C@@H](CC1CCCCC1)CN(C)C(=O)Oc1ccccc1,-0.32% (inactive)
3,O=C1NC(=O)N(Cc2ccco2)C(=O)/C1=C\c1ccc(-c2ccc(F)cc2)o1,26.3% (active)
4,CC(Cc1cccs1)NCc1ccc(Cl)cc1 (stereo not given),4.69% (inactive)
5,Cn1c(C(=O)N2CCC(C(=O)N3CCC4(CC3)OCCO4)CC2)cc2sccc21,-4.33% (inactive)
6,COc1cc(Cn2c(N)c(C(=O)NCc3ccco3)c3nc4ccccc4nc32)cc(OC)c1OC,0.54% (inactive)
7,CCOC(=O)c1cccc(C2=C(CNC(=O)c3ccncc3)[C@H]3CC[C@@H](C2)N3Cc2ccccc2)c1,4.63% (inactive)
8,CCC(C)NC1(c2ccccc2)CCCCC1 (stereo not given),5% (inactive)
9,CCC(C)n1c(O)c(/C=N/Nc2nc3c(c(=O)n(C)c(=O)n3C)n2C)c(=O)[nH]c1=S (stereo not given),-0.24% (inactive)
10,N[C@@H](Cc1c[nH]c2ccccc12)c1nnc(SCc2c(F)cccc2Cl)o1,5.28% (inactive)

# Source: PubChem BioAssay AID720702 (The Scripps Research Institute Molecular Screening Center, 2013)
